The pIC50 is −log10 of the IC50, conventionally taken in molar units. A low value points to a large IC50.

The target in test [1] is 3',5'-cyclic-AMP phosphodiesterase 4B (Homo sapiens, UniProt Q07343). Description: Inhibition of human full length PDE4B expressed in insect SF21 cells using cAMP as substrate by scintillation proximity assay. A digest of the protocol:
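Full-length enzyme harvested by sonication of supernatants of overexpressing Sf21 cells. Scintillation proximity assay with 0.5 μM cAMP substrate. Enzyme level set so that <20% of cAMP was consumed. Blanks used denatured protein. Run in at least duplicate. IC50 obtained by a one-site competitive binding fit, with curves assumed to plateau at 100% inhibition.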

Test [2] addresses T1, Class 1 phosphodiesterase PDEB1 (Trypanosoma brucei, UniProt Q8WQX9).
T1 sequence (Q8WQX9 whole entry): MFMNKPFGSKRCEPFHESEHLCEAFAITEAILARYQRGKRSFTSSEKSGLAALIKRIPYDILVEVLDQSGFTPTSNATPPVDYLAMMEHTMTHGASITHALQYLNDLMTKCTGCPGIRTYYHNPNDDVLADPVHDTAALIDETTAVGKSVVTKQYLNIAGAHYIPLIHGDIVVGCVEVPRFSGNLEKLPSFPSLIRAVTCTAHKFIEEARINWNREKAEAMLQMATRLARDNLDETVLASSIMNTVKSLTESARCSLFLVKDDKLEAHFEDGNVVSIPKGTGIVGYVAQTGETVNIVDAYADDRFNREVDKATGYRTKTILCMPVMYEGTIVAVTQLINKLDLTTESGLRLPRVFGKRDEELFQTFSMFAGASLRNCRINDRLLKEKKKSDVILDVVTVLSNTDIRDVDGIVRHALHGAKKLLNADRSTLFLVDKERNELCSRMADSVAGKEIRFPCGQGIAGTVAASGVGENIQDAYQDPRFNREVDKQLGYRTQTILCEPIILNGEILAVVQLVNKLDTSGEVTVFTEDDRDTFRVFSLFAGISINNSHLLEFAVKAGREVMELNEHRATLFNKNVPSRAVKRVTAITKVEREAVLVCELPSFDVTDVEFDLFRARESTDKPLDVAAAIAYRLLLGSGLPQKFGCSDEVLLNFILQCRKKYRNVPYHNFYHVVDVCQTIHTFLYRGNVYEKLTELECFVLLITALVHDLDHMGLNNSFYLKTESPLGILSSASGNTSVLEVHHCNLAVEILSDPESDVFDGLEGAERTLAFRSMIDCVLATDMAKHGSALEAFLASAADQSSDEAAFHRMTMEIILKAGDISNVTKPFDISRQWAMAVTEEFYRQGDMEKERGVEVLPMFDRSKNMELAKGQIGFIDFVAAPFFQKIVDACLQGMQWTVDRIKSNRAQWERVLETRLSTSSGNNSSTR
Description: Inhibition of Trypanosoma brucei full length PDEB1 expressed in insect SF21 cells using cAMP as substrate by scintillation proximity assay. A digest of the protocol: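 Full-length enzyme harvested by sonication of supernatants of overexpressing Sf21 cells. Scintillation proximity assay with 0.5 μM cAMP substrate. Enzyme level set so that <20% of cAMP was consumed. Blanks used denatured protein. Run in at least duplicate.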

The nature of test [3]: Selectivity ratio of IC50 for Trypanosoma brucei PDEB1 to IC50 for human PDE4B.

pIC50: −log10 of the molar value.

Sequence of 3',5'-cyclic-AMP phosphodiesterase 4B (Q07343 whole entry): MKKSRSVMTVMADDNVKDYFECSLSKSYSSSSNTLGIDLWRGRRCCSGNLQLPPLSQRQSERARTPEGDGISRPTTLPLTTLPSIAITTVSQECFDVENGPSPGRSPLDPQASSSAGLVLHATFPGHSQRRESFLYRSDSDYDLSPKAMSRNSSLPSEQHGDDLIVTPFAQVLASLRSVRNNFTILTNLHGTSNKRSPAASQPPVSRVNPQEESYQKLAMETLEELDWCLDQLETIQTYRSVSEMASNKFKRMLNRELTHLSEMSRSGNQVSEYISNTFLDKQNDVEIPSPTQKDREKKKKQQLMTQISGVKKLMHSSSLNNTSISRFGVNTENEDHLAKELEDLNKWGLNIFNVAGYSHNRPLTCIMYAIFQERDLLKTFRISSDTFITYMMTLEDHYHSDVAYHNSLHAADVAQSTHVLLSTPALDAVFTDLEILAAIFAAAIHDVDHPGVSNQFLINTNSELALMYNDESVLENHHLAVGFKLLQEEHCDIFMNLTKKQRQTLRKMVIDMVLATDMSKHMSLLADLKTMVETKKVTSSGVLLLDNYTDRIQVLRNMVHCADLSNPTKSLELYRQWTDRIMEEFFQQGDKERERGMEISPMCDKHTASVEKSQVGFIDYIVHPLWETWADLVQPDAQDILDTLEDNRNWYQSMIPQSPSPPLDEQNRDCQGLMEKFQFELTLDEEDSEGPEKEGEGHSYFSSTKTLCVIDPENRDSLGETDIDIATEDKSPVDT

Turning to `O=C(CCCSc1ncnc2sc(-c3ccccc3)cc12)N1CCOCC1`, the results for the negative-log IC50 (pIC50) in test [1] and in test [2] were 4.85 and 4.92, respectively.
In the case of `O=C1c2cccc3cccc(c23)C(=O)N1CCCC(=O)N(Cc1ccco1)C1CC1`, the Ratio IC50 in test [3] is 2.6. Moreover, the pIC50 in test [1] is 4.80; in test [2], 4.39.
Regarding `Cc1cc(SCC(=O)c2ccc(O)c(O)c2)n2nc(C)c(-c3ccccc3)c2n1`, the values for the pIC50 in test [1] and in test [2] were 5.30 and 4.89, respectively.
For `O=C(CCc1nc2ccccc2n(CCc2ccccc2)c1=O)N1CCCCC1`, in test [3], the Ratio IC50 was determined as 3.6. In addition, the pIC50 in test [1] is 4.82; in test [2] it was 4.27.
For `CCCn1c(=O)n(C)c(=O)c2c(SCC(=O)c3ccc(Cl)cc3)nc(CC(C)C)nc21` the same measures were 0.4, 4.59 and 5.00.
In the case of `O=C(NCc1ccc(Cn2cncn2)cc1)c1ccc2[nH]c3c(c2c1)CCCC3`, the results for the pIC50 in test [1] and in test [2] were 4.17 and 4.12, respectively.

(Values after ChEMBL document CHEMBL2321836, “Discovery of novel Trypanosoma brucei phosphodiesterase B1 inhibitors by virtual screening against the unliganded TbrPDEB1 crystal structure” (J Med Chem, 2013).)
